Compound activity as filed in PubChem BioAssay.
Shown are actives, neighbours in structure and some others; about 2.3% of the full set was active somewhere.
ATG4B inhibitor = blocks human ATG4B protease cleavage of LC3 substrate | Q9Y4P1 | ATG4B cleavage of LC3-PLA2, NBD-HPC fluorescence, 1 h | inhibition, % at 8.33 µM | actives 0.51% (n = 340,000) | AID 504462; in the data active means inhibition above about 40%
Target sequence (Q9Y4P1 whole entry, looked up): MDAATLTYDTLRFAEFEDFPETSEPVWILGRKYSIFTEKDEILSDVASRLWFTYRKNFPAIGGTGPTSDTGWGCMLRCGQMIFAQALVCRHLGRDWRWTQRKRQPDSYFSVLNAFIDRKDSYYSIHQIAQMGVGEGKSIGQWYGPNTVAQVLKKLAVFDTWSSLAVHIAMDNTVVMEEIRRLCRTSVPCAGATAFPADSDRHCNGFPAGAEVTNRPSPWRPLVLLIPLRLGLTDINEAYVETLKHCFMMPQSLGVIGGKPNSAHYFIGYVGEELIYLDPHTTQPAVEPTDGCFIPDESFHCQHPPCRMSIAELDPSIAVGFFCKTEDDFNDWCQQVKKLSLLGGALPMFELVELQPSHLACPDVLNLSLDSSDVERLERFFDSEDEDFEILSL
CAL PDZ FP-1 = inhibitors of human CAL PDZ peptide binding; purified CAL PDZ, TMR-peptide fluorescence polarization, 1 h; AID 504414; Q9HD26; inhibition, % at 20 µM; actives 0.02% (n = 330,000);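 active means highest replicate inhibition of at least 40%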;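 further: plate controls were DMSO neutral control wells for no effect and unlabeled competitor peptide control wells for full effect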
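System: purified tagged CAL PDZ domain construct (CerCALP). Schedule: 1 h incubation at room temperature before polarization reading. Medium: 25 mM sodium phosphate pH 7.4, 150 mM NaCl, TCEP, IgG, Thesit. Read-out: percent inhibition from loss of millipolarization. Measured by: FP readout, S and P plane fluorescence. Probe or stimulus: fluorescent TMR peptide probe.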
SR-BI DiI inh = blocks mouse SR-BI lipid uptake from DiI-HDL | Q61009 | ldlA[mSR-BI] CHO cells, DiI-HDL uptake fluorescence, 3 h | inhibition, % at 12.5 µM | actives 0.96% (n = 320,000) | AID 488896;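 active means mean replicate inhibition of at least 70% and a set share of replicates each scoring 70 or more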;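 further: 0% = median of neutral control wells and 100% = median of positive control wells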
SR-BI DiI-HDL act = activators of SR-BI mediated HDL lipid uptake | CHO ldlA[mSR-BI] cells, DiI-HDL uptake fluorescence, 3 h; 100 = double the neutral-control signal | activation, % at 12.5 µM | actives 0.096% (n = 320,000);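 active means mean replicate activation of at least 60% and every replicate at or above 60%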;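 further: 0% = median plate neutral-control signal and 100% = twice that signal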
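System: CHO ldlA[mSR-BI] cells / Medium: HEPES-buffered (25 mM, pH 7.4) F12 plus 0.5% BSA / Probe or stimulus: labelled HDL, 10 µg/mL / Doses: single compound concentration, delivered by pin transfer / Schedule: 3 h, 37 °C / Measured by: DiI fluorescence, bottom read / Measure: cell-associated DiI fluorescence as measure of HDL uptake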
CAL PDZ FP-2 = blocks peptide binding to the human CAL PDZ domain; Q9HD26; purified CAL PDZ, TMR-peptide fluorescence polarization, 1 h; inhibition, % at 24.9 µM; actives 0.92% (n = 300,000); AID 602252;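 active means mean inhibition of at least 30% with at least half of replicates also reaching 30%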;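 further: 0% = DMSO neutral control and 100% = excess unlabeled competitor peptide PRC23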
Starred values were filed as active, the others as inactive; x = no result given.

SMILES | ATG4B inhibitor | CAL PDZ FP-1 | SR-BI DiI inh | SR-BI DiI-HDL act | CAL PDZ FP-2
O=C(c1cc(COc2c(F)cccc2F)on1)N(Cc1ccccc1)CC1CC1 | 32 | -1 | -6 | 6 | 64*
COc1ccc(C2(C(=O)Nc3ccc(C)c(C)c3)CCOCC2)cc1 | 0 | -1 | -1 | 1 | 1
COc1cc(NS(=O)(=O)c2ccc(C)cc2)c2ncccc2c1 | -9 | 0 | -11 | 11 | -2
Nc1cc([N+](=O)[O-])cc2oc(-c3ccccc3)cc12 | -7 | -1 | 70* | -70 | -3
CCOc1ccccc1NC(=O)C1C2CCC3C(CCC21)C3(Cl)Cl (stereo not given) | 2 | -2 | 73* | -73 | -5
O=C(C1CC(=O)N(c2ccc3c(c2)OCCO3)C1)N1CCN(c2ccccc2)CC1 (stereo not given) | 0 | 0 | -7 | 7 | 47*
N#CC1(NC(=O)COC(=O)c2cc(=O)[nH]c3ccccc23)CCCCC1 | 2 | -2 | -3 | 3 | 32*
COc1ccc(CCC(=O)NCCS(=O)(=O)N2CCN(c3ccccc3OC)CC2)cc1 | -7 | -1 | 19 | -19 | -4
COc1ccc(CCNc2nc(C)nc3c2nnn3Cc2ccccc2)cc1 | 3 | 1 | 47 | -47 | 0
N#Cc1c(C(F)(F)F)cc(-c2ccccc2)[nH]c1=O | -5 | -2 | -8 | 8 | 36*
CC(C)(C)CC(=O)N1CCN(Cc2ccc3c(c2)OCO3)CC1 | 0 | -2 | -36 | 36 | 38*
COc1cc(/C=C2/C(=N)N3C=CSC3=NC2=O)ccc1OCCCOc1ccccc1C | -1 | -2 | 62 | -62 | -4
Cc1cccc(NC(=O)c2ccc(NC(=O)c3ccccc3Br)cc2)c1 | 5 | -3 | 72* | -72 | -3
COc1ccccc1C(CNC(=O)c1ccc(NS(=O)(=O)c2ccc(F)c(C)c2)cc1)N1CCCC1 (stereo not given) | 4 | -3 | -23 | 23 | 1
COc1cccc(/C=N/n2c(=S)n(C)c3ccccc32)c1OC | 0 | -3 | 16 | -16 | 0
CC(C)Cc1ccc(C(C)CC2=CCC(CN(C)C)C2=O)cc1 (stereo not given) | -5 | -1 | -10 | 10 | 0
Cc1ccc(C(=O)OCC(=O)N2c3ccccc3NC(=O)C2(C)C)cc1S(=O)(=O)N1CCCCC1 | 5 | 1 | 84* | -84 | 9
O=[N+]([O-])c1ccc(S(=O)(=O)N2CCSC2c2ccco2)cc1 (stereo not given) | 6 | -1 | 14 | -14 | 1
Cc1nnc(SCC(=O)Nc2nccs2)s1 | -9 | 1 | -11 | 11 | 79*
CCN(C(=O)COC(=O)c1ccccc1Cc1ccccc1)c1c(N)n(Cc2ccccc2)c(=O)[nH]c1=O | -23 | 0 | 48 | -48 | 3
Cc1nc(NS(=O)(=O)c2cccs2)c2c3c(sc2n1)CCC3 | 4 | -4 | 13 | -13 | -3
COc1ccc(C(=O)NCc2cn3c(C)csc3n2)cc1OC | -7 | 0 | 22 | -22 | -3
Cc1cc(NC(=O)CSc2nnc(-c3ccccc3F)n2N)no1 | 1 | -1 | -18 | 18 | -2
O=C(Nc1ccc(N2CCCC2)cc1)c1cccc(Cl)c1 | -6 | 1 | 86* | -86 | -1
C/C(=N/NC(=O)CNC(=O)c1ccncc1)c1ccco1 | 2 | 0 | 5 | -5 | x
SMILES | ATG4B inhibitor | CAL PDZ FP-1 | SR-BI DiI inh | SR-BI DiI-HDL act | CAL PDZ FP-2
COc1cc(C(=O)NCc2nnc(SCC(=O)NCc3ccco3)o2)cc(OC)c1OC | -5 | -1 | 1 | -1 | 2
O=C(Nc1cccc(-c2csc(Nc3cccc(C(F)(F)F)c3)n2)c1)c1ccccc1 | 11 | 0 | 78* | -78 | 2
CNC(=O)c1c(Cl)cnn1-c1ccc(C)cc1 | -3 | -1 | -11 | 11 | -3
CC(NC(=O)COC(=O)CN1C(=O)NC2(CCCC2)C1=O)c1ccc(F)cc1 (stereo not given) | -7 | -4 | 0 | 0 | -2
O=C(COC(=O)c1nc(Cl)ccc1Cl)c1ccc(Cl)s1 | 0 | -3 | -21 | 21 | -1
CCN(C(=O)[C@@H]1CCCN1C(=O)c1cccs1)c1nc2cc(Cl)ccc2s1 | 7 | -1 | 78* | -78 | x
CCc1ccccc1NC(=O)c1ccc(OCc2c(C)noc2C)cc1 | 0 | -1 | 53 | -53 | 1
COc1ccc(CCNC(=O)Cn2c(-c3nonc3N)nc3ccccc32)cc1OC | -13 | x | -25 | 25 | 40*
